Experimental data: PMC9720839 (Cell reports, 2022)
“Also recorded” adds a separate entry of the source. {56-FAM} = 6-carboxyfluorescein label (IDT code)

Assays:
hP13 ZnF5-WWE1-WWE2 = hP13 ZnF5-WWE1-WWE2 (Homo sapiens, UniProt Q7Z2W4); assay: FP RNA binding assay; conditions: FAM-labeled RNA 5 nM, 300 mM KCl
[1] = target: hP13 ZnF5-WWE1-WWE2 (wild type) (Homo sapiens, UniProt Q7Z2W4); assay: Differential scanning fluorimetry; type: binding; conditions: protein 8 μM, DSF
Summary of the method: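 His-GB1-tagged human fragment (residues 507–699) expressed in E. coli Rosetta2, TEV-cleaved, purified by Ni2+, gel filtration and Q flow-through. TM from Boltzmann fit; ΔTM = TM with ligand minus without; two repeats.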

WWE domain from RNF-146 = conditions: ref Wang et al., 2012; cited from earlier work
[2] = target: mouse PARP13 (mP13) ZnF5-WWE1-WWE2 (residues 476-673) (mouse) (UniProt Q3UPF5); assay: SEC-MALS
[3] = target: T1, hP13 ZnF5-WWE1-WWE2 W611A mutant (Homo sapiens, UniProt Q7Z2W4, W611A); assay: Differential scanning fluorimetry; type: binding; conditions: protein 8 μM, DSF
T1 sequence (Q7Z2W4 507-699 W611A): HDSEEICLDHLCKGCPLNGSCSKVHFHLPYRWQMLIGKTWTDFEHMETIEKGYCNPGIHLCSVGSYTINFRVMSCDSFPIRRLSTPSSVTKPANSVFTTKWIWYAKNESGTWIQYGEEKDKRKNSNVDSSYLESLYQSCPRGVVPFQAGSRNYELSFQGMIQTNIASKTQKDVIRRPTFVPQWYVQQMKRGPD

WWE domain of RNF-146 = assay: Fluorescence polarization; conditions: direct FP binding, probe 5 nM
[4] = target: T1, hP13 ZnF5-WWE1-WWE2 W611A mutant; assay: Fluorescence polarization; conditions: direct FP binding, probe 5 nM
Summary of the method: (§1)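 QuickChange point mutants of human fragment (residues 507–699), His-GB1 fusion, expressed in Rosetta2 (0.2 mM IPTG, 16°C, 18 h), TEV-cleaved, purified by Ni2+, gel filtration, Q flow-through. Quadratic 1:1 KD fit; ≥3 experiments, mean ± SD.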

[5] = target: hP13 ZnF5-WWE1-WWE2 R682A mutant (Homo sapiens, UniProt Q7Z2W4, R682A); assay: Fluorescence polarization; type: binding; conditions: R682A versus wild-type hP13 ZnF5-WWE1-WWE2
Chain of hP13 ZnF5-WWE1-WWE2 R682A mutant (Q7Z2W4 507-699 R682A): as the sequence (Q7Z2W4 507-699 W611A) above, with A105W, R176A counted along it
Summary of the method: as §1

[6] = target: hP13 ZnF5-WWE1-WWE2 R577A mutant (Homo sapiens, UniProt Q7Z2W4, R577A); assay: Fluorescence polarization; type: binding; conditions: R577A versus wild-type hP13 ZnF5-WWE1-WWE2
Chain of hP13 ZnF5-WWE1-WWE2 R577A mutant (Q7Z2W4 507-699 R577A): as the sequence (Q7Z2W4 507-699 W611A) above, with R71A, A105W counted along it
Summary of the method: as §1

Chain of hP13 ZnF5-WWE1-WWE2 (wild type) (Q7Z2W4 507-699): as the sequence (Q7Z2W4 507-699 W611A) above, with A105W counted along it
Chain of hP13 ZnF5-WWE1-WWE2 (Q7Z2W4 507-699): as the sequence (Q7Z2W4 507-699 W611A) above, with A105W counted along it

| Compound | change in thermal stability in presence of ligand (in words) [1] | binding (in words) (WWE domain from RNF-146) | change in thermal stability in presence of ligand (in words) [3] | other results |
| --- | --- | --- | --- | --- |
| /56-FAM/rArArArCrArArArArArArArGrArCrGrArArArArA (AAACAAAAAAAGACGAAAAA; RNA, 5' {56-FAM}, backbone not given here) [RNA-FAM] |  |  |  | RNA binding (in words) (hP13 ZnF5-WWE1-WWE2): unable to bind |
| Nc1ncnc2c1ncn2[C@@H]1O[C@H](COP(=O)(O)O)[C@@H](O)[C@H]1O[C@@H]1O[C@H](COP(=O)(O)O)[C@@H](O)[C@H]1O [iso-ADPr] | increase in thermal stability in the presence of iso-ADPr, but to a lesser extent than seen with ADPr | capable of binding |  |  |
| mouse PARP13 (mP13) ZnF5-WWE1-WWE2 (residues 476-673) (from UniProt Q3UPF5 476-673) (domain or fragment) |  |  |  | percent of the scattering mass in the dimer peak [2]: 4%; stoichiometry N [2]: 2 |
| Nc1ncnc2c1ncn2[C@@H]1O[C@H](COP(=O)(O)OP(=O)(O)OP(=O)(O)O)[C@@H](O)[C@H]1O [ATP] | increase in the thermal stability |  | did not show an increase in thermal stability |  |
| γ-(6-Aminohexyl)-ATP-6-FAM [ATP-FAM] |  |  |  | binding to probe (in words) (WWE domain of RNF-146): no evidence of binding; also recorded: no indication of binding; binding to probe (in words) [4]: no evidence of binding; also recorded: no indication of binding; binding affinity, fold weaker than wild type [5]: 1.2 fold; binding affinity, fold weaker than wild type [6]: 1.1 fold |
| Nc1ncnc2c1ncn2[C@@H]1O[C@H](COP(=O)(O)OP(=O)(O)OC[C@H]2OC(O)[C@H](O)[C@@H]2O)[C@@H](O)[C@H]1O (some centres unmarked) [ADPr, ADP-ribose] | increase in the thermal stability; also recorded: increased hP13 ZnF5-WWE1-WWE2 thermal stability | do not bind | did not show an increase in thermal stability |  |
